Each block holds one compound with its values, some of them ahead of it.
Tests used:
[1] = tested on: serum IL-1β, IL-6, TNF-α and IFN-γ; assay: LPS challenge mouse acute inflammation model; format: in vivo, C57BL/6 mice; conditions: oral, 3 days, LPS 300 μg/kg IP
Method in brief: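 Female C57BL/6 mice (6–8 weeks, 18–20 g) were acclimatised for 2 days. LPS 300 μg/kg/day was given IP in 500 μL on days −3, −2 and −1 (n = 8 per LPS group). Test compound (10 or 40 mg/kg/day) was given intragastrically in 500 μL saline 4 h after each LPS dose. Dexamethasone 10 mg/kg/day served as positive control. Saline IP controls had n = 3. Sera were taken 24 h after the last dose for cytokine ELISA.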

[2] = target: Keap1-Nrf2 interaction (Keap1 Kelch domain / FITC-9mer Nrf2 peptide) (Homo sapiens, UniProt Q14145); assay: Fluorescence polarization; format: binding
[3] = HPLC assay for H2O2-induced drug release; format: physicochemical
Method in brief: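 A 10 mM DMSO stock of test compound was diluted to 50 μM final in PBS (10 mM, pH 7.4). H2O2 was added at graded levels (24 h incubation) or at 10 mM (time course), then vortexed. Incubation was at 37 °C in triplicate. Samples taken at intervals were injected directly onto C18 HPLC (70% methanol, 0.5 mL/min, DAD detection). Percent compound came from peak areas against a standard curve.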

[4] = pH stability in PBS; format: physicochemical; conditions: pH 4 to 10, 24 h, 37 °C, 20 μM
Method in brief: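 PBS was adjusted to pH 4–10 with 0.1 M HCl or NaOH. Test compound (20 μM) was incubated at 37 °C for 24 h, in triplicate. Solutions were filtered and injected directly on HPLC three times. Percent remaining came from peak areas.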

[5] = Stability in simulated gastric fluid and simulated intestinal fluid; format: in vitro ADME; conditions: after 8 h, 37 °C, 20 μM
Method in brief: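 Test compound (20 μM) was incubated separately in commercial artificial gastric and intestinal juices at 37 °C for various times, in three parallel runs. Proteins were precipitated with methanol, vortexed and centrifuged at 5000 rpm for 5 min. Supernatants were analysed by HPLC (C18, 70% methanol, 0.5 mL/min) from peak areas.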

[6] = Plasma stability; format: in vitro ADME, rat; conditions: 20 μM, 37 °C
Method in brief: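 Test compound (20 μM) was incubated in plasma at 37 °C for various times, in three parallel runs. Proteins were precipitated with methanol, vortexed and centrifuged at 12,000 rpm for 5 min. Supernatants were analysed by HPLC from peak areas.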

[7] = Liver microsome stability; format: in vitro ADME, rat
Method in brief: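 Rat (CD-1 male) liver microsomes from a 20 mg/mL stock were shaken in PBS at 37 °C for 10 min. Test compound was added from a 0.5 mM DMSO solution, with a 20 μM test level. After 5 min preincubation, the reaction was started with NADPH (6 mM stock). It was quenched with ice-cold acetonitrile at 0, 5, 15, 30 and 45 min. Samples were centrifuged at 5000 rpm for 15 min and supernatants analysed by LC-MS/MS. Ketanserin served as reference.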

[8] = Parallel artificial membrane permeability assay; format: physicochemical; conditions: PAMPA
Method in brief: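 Effective permeability (Pe) at pH 7.4 was measured by double-sink PAMPA.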

[9] = tested on: HepG2-ARE-C8 cells; assay: Nrf2/ARE luciferase reporter assay; format: cell-based
[10] = tested on: RAW264.7 cells; assay: qRT-PCR and Western blot of Nrf2-ARE driven genes in LPS-treated cells; format: cell-based, mouse; conditions: 20 ng/mL LPS 8 h
Method in brief: (§1)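 RAW264.7 cells were pretreated with LPS (20 ng/mL) for 8 h, then exposed to test compound for 16 h. Total RNA was extracted with TRIzol and reverse-transcribed, followed by real-time qRT-PCR. mRNA was normalised to β-actin and expressed as fold of control. Data are means ± SEM, n = 3 independent observations, one-way ANOVA.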

[11] = tested on: RAW264.7 cells; assay: Antioxidant capacity; format: cell-based, mouse; conditions: LPS (20 ng/mL) treated RAW 264.7 cells
Method in brief: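 RAW264.7 cells were pretreated with LPS (20 ng/mL) for 8 h, then exposed to test compound for a further 16 h. SOD activity, GSH-Px activity, GSH/GSSG ratio and MPO activity were measured in the cells. Data are means ± SEM of 3 independent observations, with one-way ANOVA.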

[12] = tested on: RAW264.7 cells; assay: Inflammatory factors; format: cell-based, mouse
Method in brief: as §1

[13] = In vivo pharmacokinetic assay; set-up: species or system SD rats; conditions: rat

Sequence of Keap1-Nrf2 interaction (Keap1 Kelch domain / FITC-9mer Nrf2 peptide) (Q14145 322-609): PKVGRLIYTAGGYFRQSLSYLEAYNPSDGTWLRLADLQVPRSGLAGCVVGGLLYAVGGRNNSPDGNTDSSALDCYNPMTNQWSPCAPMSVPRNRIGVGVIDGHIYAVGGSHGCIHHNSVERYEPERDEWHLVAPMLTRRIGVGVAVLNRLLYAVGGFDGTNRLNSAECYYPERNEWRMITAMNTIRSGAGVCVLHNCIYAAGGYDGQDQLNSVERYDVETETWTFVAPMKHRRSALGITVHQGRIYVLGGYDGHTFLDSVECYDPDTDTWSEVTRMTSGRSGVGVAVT

Compound: C[C@@H]1C[C@H]2[C@@H]3CCC4=CC(=O)C=C[C@]4(C)[C@@]3(F)[C@@H](O)C[C@]2(C)[C@@]1(O)C(=O)CO [DXM, Dexamethasone, reference compound]
- Anti-inflammation effect on serum pro-inflammatory cytokines ([1]; 10 mg/kg): diminished inflammatory response

- Inhibition against Keap-Nrf2 interaction in the FP assay [2]: no inhibition
- Production of compound 1 from the prodrug in the presence of H2O2 ([3]; H2O2 (10 mM), PBS pH 7.4, 37 °C, UPLC/HRMS): cannot be observed even after 12 h
Compound: COc1ccc(S(=O)(=O)N(CC(=O)N2CCSC2=O)c2ccc(N(CC(=O)N3CCSC3=O)S(=O)(=O)c3ccc(OC)cc3)c3ccccc23)cc1 [pro1, N,N'-(naphthalene-1,4-diyl)bis(4-methoxy-N-(2-oxo-2-(2-oxothiazolidin-3-yl)ethyl)benzenesulfonamide)]

- Inhibition against Keap-Nrf2 interaction in the FP assay [2]: no inhibition
- Prodrug released to parent compound 2 ([3]; 1 mM H2O2, incubating 24 h, PBS pH 7.4, 37 °C): approximately 60%
- Time to complete release to the parent compound 2 ([3]; 10 mM H2O2, PBS pH 7.4, 37 °C): ≤ 3 h
- Conversion to parent compound 2 determined by HPLC ([3]; 10 mM H2O2, within 3 h): > 98%
- Stability to hydrolysis in PBS [4]: relatively stable
- Remaining in simulated gastric fluid (SGF) [5]: more than 50%
- Remaining in simulated intestinal fluid (SIF) [5]: more than 50%
- Stability in rat plasma [6]: quite stable
- Stability in co-incubation with rat liver microsomes [7]: quite stable
- Pe at pH 7.4 [8]: 6.35 10−6 cm/s
- Cl_F ([13]; I.V. (2 mg/kg)): 18.5 ± 3.9 mL/min/kg
- Vz_F ([13]; I.V. (2 mg/kg)): 6.44 ± 4.09 L/kg
- Vz_F ([13]; P.O. (10 mg/kg)): 4.79 ± 2.17 L/kg
- bioavailability ([13]; male, SD, plasma, oral): 68.1%
- CL/F ([13]; male, SD, plasma, po, 10 mg/kg): 26.4 ± 1.14 mL/min/kg
Compound: COc1ccc(S(=O)(=O)Nc2ccc(N(CC(=O)N3CCSC3=O)S(=O)(=O)c3ccc(OC)cc3)c3ccccc23)cc1 [pro2, 4-methoxy-N-(4-((4-methoxyphenyl)sulfonamido)naphthalen-1-yl)-N-(2-oxo-2-(2-oxothiazolidin-3-yl)ethyl)benzenesulfonamide]
- Relative ARE induction activity under normal conditions ([9]; HepG2-ARE-C8 cells, no LPS): nearly inactive
- Relative ARE induction activity under various concentrations of LPS ([9]; LPS pretreatment 8 h, then compound 200 nM for 12 h): LPS concentration-dependent enhancement of Nrf2-ARE inducing activity
- Transcription of Nrf2 targeted genes (HO-1, NQO1, GCLM mRNA) ([10]; compound 500 nM, qRT-PCR): highly enhanced the transcription
- Protein levels of Nrf2 and downstream antioxidant enzymes ([10]; then compound 16 h, Western blot): remarkably accumulated Nrf2 protein and elevated downstream antioxidant enzymes
- Activities of SOD and GSH-Px [11]: significantly restored the activities
- GSH/GSSG ratio and MPO activity [11]: restored the levels nearly back to normal
- LPS-induced elevation of IL-1β and IL-6 protein ([12]; LPS (20 ng/mL) 8 h, Western blot): almost completely suppressed the elevation
- mRNA levels of IL-1β and IL-6 ([12]; LPS (20 ng/mL) 8 h, qRT-PCR): significant suppression effects
- Suppression of IL-1β, IL-6 and TNF-α production ([12]; LPS (20 ng/mL), culture supernatants, ELISA): obvious superiority in the suppression
- Anti-inflammation effect on serum pro-inflammatory cytokines ([1]; 10 mg/kg): comparable therapeutic effects with DXM
- Anti-inflammation effect on serum pro-inflammatory cytokines ([1]; 40 mg/kg (high dose)): more potent effects
